ChEMBL document CHEMBL2413071, “Discovery of 2-methyl-1-{1-[(5-methyl-1H-indol-2-yl)carbonyl]piperidin-4-yl}propan-2-ol: a novel, potent and selective type 5 17β-hydroxysteroid dehydrogenase inhibitor” (Bioorg Med Chem, 2013)
Calls of active or inactive are those of the source. No cut-off for these calls is given here.

Tests used:
[1] = target: T1, Aldo-keto reductase family 1 member C3 (Homo sapiens, UniProt P42330); test: Inhibition of human 17beta-HSD5 expressed in HEK293 cells using androstenedione as substrate assessed as testosterone synthesis after 4 hrs; format: cell-based
T1 sequence (P42330 whole entry): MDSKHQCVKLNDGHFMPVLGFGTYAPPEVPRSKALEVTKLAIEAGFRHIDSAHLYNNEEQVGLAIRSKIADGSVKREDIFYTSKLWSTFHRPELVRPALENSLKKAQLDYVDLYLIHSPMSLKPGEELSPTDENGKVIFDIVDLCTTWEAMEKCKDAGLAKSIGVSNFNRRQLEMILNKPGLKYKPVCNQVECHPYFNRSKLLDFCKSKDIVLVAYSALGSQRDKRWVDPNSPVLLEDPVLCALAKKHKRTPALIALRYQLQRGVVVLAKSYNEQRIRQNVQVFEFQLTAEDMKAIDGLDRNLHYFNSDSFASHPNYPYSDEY
Summary of the method: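 HEK293 cells stably expressing human 17β-HSD5 were seeded at 2×10^4 cells/well in D-MEM/10% FBS and incubated overnight at 37 °C, 5% CO2. Androstenedione (final 300 nmol/mL) was added with compound. After 4 h, supernatant testosterone was measured by DELFIA immunoassay.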

[2] = target: Voltage-gated inwardly rectifying potassium channel KCNH2 (Homo sapiens, UniProt Q12809); test: Inhibition of human ERG channel by Rb efflux assay
Voltage-gated inwardly rectifying potassium channel KCNH2, sequence (Q12809 whole entry): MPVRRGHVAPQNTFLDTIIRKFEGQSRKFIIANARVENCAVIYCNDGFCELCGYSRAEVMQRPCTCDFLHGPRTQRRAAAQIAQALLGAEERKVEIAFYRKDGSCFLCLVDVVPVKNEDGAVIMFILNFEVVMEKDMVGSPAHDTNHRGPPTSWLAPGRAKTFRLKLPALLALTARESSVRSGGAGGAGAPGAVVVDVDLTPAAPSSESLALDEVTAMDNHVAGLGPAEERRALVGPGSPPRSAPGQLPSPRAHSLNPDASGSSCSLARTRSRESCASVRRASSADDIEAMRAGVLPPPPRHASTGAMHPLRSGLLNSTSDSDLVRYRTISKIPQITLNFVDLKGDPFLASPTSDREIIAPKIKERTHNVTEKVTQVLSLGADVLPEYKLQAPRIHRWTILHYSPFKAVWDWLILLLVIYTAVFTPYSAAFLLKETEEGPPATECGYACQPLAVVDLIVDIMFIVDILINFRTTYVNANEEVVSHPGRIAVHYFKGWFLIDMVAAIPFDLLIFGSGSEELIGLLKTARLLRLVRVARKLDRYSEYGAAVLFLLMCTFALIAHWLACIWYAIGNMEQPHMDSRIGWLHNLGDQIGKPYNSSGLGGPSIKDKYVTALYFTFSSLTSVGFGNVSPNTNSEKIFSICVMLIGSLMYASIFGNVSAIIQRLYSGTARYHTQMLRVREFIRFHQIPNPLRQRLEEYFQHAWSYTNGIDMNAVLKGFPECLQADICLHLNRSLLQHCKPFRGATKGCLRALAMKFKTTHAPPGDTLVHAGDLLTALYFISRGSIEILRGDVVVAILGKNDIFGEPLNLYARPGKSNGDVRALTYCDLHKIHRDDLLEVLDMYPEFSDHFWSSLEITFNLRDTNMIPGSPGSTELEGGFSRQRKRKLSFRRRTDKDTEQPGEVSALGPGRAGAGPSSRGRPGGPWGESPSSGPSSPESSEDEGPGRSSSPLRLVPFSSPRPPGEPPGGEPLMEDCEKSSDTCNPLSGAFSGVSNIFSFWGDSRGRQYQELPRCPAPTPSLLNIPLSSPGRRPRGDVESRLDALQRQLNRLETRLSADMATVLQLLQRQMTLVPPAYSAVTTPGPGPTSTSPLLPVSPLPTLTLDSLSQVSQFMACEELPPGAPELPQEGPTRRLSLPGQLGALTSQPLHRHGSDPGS

Cytochrome P450 2C19 = Cytochrome P450 2C19 (Homo sapiens, UniProt P33261); test: Inhibition of CYP2C19 (unknown origin); format: ADME
Cytochrome P450 2C19, sequence (P33261 whole entry): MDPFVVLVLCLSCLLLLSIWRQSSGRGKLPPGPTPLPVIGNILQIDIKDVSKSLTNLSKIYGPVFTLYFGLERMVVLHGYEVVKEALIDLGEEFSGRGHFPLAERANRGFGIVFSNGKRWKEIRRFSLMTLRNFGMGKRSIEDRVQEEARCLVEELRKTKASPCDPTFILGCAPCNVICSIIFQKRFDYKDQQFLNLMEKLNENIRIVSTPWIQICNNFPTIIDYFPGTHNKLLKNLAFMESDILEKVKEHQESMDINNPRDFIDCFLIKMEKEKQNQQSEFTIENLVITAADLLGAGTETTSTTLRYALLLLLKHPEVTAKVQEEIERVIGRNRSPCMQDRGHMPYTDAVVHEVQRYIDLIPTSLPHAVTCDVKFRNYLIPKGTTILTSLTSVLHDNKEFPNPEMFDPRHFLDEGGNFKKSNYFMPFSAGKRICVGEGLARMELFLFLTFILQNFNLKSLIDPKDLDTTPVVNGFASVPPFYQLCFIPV

Cytochrome P450 3A4 = Cytochrome P450 3A4 (Homo sapiens, UniProt P08684); test: Inhibition of CYP3A4 (unknown origin) using nifedipine as substrate; format: ADME
Cytochrome P450 3A4, sequence (P08684 whole entry): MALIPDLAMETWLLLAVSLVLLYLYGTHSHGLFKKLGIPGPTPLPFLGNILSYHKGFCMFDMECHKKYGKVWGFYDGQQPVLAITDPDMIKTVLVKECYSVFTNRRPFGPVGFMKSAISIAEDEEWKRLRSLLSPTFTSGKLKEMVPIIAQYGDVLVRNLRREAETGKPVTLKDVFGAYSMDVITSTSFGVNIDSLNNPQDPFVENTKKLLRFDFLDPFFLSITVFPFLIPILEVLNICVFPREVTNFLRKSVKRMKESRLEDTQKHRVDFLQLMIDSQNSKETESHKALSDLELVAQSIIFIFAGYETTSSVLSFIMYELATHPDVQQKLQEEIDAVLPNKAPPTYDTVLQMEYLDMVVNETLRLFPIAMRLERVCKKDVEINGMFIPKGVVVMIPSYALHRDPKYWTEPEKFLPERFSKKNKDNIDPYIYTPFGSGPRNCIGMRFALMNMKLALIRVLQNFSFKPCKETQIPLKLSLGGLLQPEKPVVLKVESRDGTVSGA

Cytochrome P450 2D6 = Cytochrome P450 2D6 (Homo sapiens, UniProt P10635); test: Inhibition of CYP2D6 (unknown origin); format: ADME
Cytochrome P450 2D6, sequence (P10635 whole entry): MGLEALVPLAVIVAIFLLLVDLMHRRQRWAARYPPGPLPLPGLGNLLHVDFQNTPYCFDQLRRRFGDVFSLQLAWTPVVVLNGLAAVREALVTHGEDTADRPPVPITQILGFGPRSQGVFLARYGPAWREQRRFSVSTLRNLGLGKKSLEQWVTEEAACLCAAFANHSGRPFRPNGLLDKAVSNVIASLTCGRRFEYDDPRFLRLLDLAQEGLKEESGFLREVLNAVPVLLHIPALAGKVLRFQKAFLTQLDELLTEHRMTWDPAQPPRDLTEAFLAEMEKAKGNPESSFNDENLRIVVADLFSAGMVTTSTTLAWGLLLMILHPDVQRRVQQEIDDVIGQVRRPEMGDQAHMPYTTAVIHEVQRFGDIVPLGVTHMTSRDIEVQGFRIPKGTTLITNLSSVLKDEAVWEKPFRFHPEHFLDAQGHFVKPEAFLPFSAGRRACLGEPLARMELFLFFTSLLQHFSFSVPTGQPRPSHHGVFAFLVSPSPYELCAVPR

Cytochrome P450 2C9 = Cytochrome P450 2C9 (Homo sapiens, UniProt P11712); test: Inhibition of CYP2C9 (unknown origin); format: ADME
Cytochrome P450 2C9, sequence (P11712 whole entry): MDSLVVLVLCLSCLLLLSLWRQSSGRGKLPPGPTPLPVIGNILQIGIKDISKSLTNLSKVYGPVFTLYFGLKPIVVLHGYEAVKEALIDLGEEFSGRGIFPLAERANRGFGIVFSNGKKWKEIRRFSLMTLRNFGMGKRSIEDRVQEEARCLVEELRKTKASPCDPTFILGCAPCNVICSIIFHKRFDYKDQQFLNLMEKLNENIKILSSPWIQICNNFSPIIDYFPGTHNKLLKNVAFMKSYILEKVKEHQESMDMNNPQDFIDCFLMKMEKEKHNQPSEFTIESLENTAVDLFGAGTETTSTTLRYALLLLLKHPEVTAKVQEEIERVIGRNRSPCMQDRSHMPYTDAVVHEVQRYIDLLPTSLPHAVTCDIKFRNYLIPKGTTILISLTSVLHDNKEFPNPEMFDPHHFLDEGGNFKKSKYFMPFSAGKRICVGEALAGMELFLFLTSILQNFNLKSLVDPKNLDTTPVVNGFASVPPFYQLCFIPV

Cytochrome P450 1A2 = target: T2, Cytochrome P450 1A2 (Homo sapiens, UniProt P05177); test: Inhibition of CYP1A2 (unknown origin); format: ADME
T2 sequence (P05177 whole entry): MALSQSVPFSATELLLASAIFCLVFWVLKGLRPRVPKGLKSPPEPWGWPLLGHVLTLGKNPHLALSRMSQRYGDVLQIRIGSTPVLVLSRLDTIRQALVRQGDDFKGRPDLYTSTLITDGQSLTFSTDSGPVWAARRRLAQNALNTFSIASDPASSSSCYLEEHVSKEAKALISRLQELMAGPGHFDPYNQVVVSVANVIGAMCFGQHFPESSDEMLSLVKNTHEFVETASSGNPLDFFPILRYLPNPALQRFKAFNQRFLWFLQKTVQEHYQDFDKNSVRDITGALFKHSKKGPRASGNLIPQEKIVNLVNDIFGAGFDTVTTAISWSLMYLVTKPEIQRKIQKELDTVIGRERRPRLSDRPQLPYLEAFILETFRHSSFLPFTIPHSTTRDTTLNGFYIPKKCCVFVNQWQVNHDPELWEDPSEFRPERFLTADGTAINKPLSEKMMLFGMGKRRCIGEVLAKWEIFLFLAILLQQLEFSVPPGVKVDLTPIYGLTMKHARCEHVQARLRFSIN

[3] = target: T3, Aldo-keto reductase family 1 member C2 (Homo sapiens, UniProt P52895); test: Inhibition of human AKR1C2-mediated 9,10-phenanthrenequinone reduction after 10 to 20 mins by spectrophotometry in presence of NADPH
T3 sequence (P52895 whole entry): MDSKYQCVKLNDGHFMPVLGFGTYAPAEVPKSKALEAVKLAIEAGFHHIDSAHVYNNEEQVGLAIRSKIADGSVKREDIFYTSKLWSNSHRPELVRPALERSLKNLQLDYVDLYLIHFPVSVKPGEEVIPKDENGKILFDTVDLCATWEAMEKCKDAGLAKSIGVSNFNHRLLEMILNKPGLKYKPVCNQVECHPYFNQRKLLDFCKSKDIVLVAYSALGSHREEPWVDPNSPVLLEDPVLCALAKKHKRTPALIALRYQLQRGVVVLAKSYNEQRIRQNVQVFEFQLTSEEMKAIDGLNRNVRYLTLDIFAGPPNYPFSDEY
Summary of the method: (§1)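 Purified human AKR1C enzyme (final 10 μg/mL) was mixed with 9,10-phenanthrenequinone (4 μmol/L), NADPH (200 μmol/L) and compound in 100 mM potassium phosphate pH 6.0, at room temperature for 10-20 min. NADPH absorbance was read at 340 nm and normalized to no-enzyme (0%) and no-compound (100%) controls. IC50 was obtained by Sigmoid-Emax nonlinear regression.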

[4] = target: T1, Aldo-keto reductase family 1 member C3; test: Inhibition of human AKR1C3-mediated 9,10-phenanthrenequinone reduction after 10 to 20 mins by spectrophotometry in presence of NADPH; summary of the method: as §1
Mus musculus [5] = test: Inhibition of androstenedione-induced testosterone production in tumor of human CWR22R cells xenografted in BALB/c athymic nude mouse at 10 mg/kg, po treated 1 hr prior to androstenedione-challenge measured after 2 hrs; format: functional, organism-based; design: dose 10 mg/kg
Summary of the method: (§2)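 Male BALB/c athymic nude mice aged 4-6 weeks were castrated, then given subcutaneous CWR22R tumor cells (protease-digested fragments in RPMI 1640/20% FBS mixed 1:1 with Matrigel) into each flank. About 3 weeks later, size-matched mice were randomized (n = 4/group) and dosed orally. Androstenedione (1 ng/100 mm3 tumor) was injected intratumorally 1 h post-dose. Tumors were removed at 2 h, homogenized in 200 mmol/L phosphate pH 7.4, and extracted with tert-butyl methyl ether; testosterone was read by DELFIA.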

Mus musculus [6] = test: Inhibition of androstenedione-induced testosterone production in tumor of human CWR22R cells xenografted in po dosed BALB/c athymic nude mouse treated 1 hr prior to androstenedione-challenge measured after 2 hrs; format: functional, organism-based; summary of the method: as §2
[7] = Oral bioavailability in Sprague-Dawley rat at 1 mg/kg; format: ADME, organism-based; conditions: in vivo
Summary of the method: (§3)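 Male Sprague-Dawley rats aged 8 weeks received a single 1 mg/kg dose. The iv vehicle was saline with 15% DMF and 20% PEG 400; the oral vehicle was water with 10% DMF and 10% propylene glycol. Blood was sampled at multiple times up to 24 h and spun at 16,000 g for 2 min at 4 °C. Plasma drug was measured by HPLC-MS/MS.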

[8] = Total clearance in Sprague-Dawley rat at 1 mg/kg, iv; format: ADME, organism-based; design: dose 1 mg/kg, route intravenous; conditions: in vivo; summary of the method: as §3
[9] = Volume of distribution at steady state in Sprague-Dawley rat at 1 mg/kg, iv; format: ADME, organism-based; design: dose 1 mg/kg, route intravenous; conditions: in vivo, read-out: Vdss; summary of the method: as §3
[10] = Tmax in Sprague-Dawley rat at 1 mg/kg, po; format: ADME, organism-based; design: dose 1 mg/kg, route oral; conditions: in vivo; summary of the method: as §3
[11] = Half life in Sprague-Dawley rat at 1 mg/kg, iv; format: ADME, organism-based; design: dose 1 mg/kg, route intravenous; conditions: in vivo; summary of the method: as §3
[12] = AUC (0 to 24 hrs) in Sprague-Dawley rat at 1 mg/kg, iv; format: ADME, organism-based; design: time < 24 hr, dose 1 mg/kg, route intravenous; conditions: plasma; summary of the method: as §3
[13] = AUC (0 to 24 hrs) in Sprague-Dawley rat at 1 mg/kg, po; format: ADME, organism-based; design: time < 24 hr, dose 1 mg/kg, route oral; conditions: plasma; summary of the method: as §3
[14] = Cmax in Sprague-Dawley rat at 1 mg/kg, po; format: ADME, organism-based; design: dose 1 mg/kg, route oral; conditions: in vivo; summary of the method: as §3
[15] = Permeability of the compound after 2 hrs at pH 6.5 by PAMPA; format: ADME; conditions: read-out: permeability
Summary of the method: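 PAMPA used a donor at pH 6.5 (universal buffer, 10% DMSO, typical final sample 50 μM, filtered) and an acceptor at pH 7.4, separated by a filter coated with 20% lecithin in dodecane. Plates were incubated at 25 °C for 2 h under saturated humidity. Both compartments were quantified by UV spectrum (270-400 nm) against standards, with a mass balance correction; Pe was then calculated.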

[16] = Solubility of the compound at pH 6.8; format: physicochemical; conditions: buffer
Summary of the method: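 A 10 mM DMSO solution (13 μL) was added to 1 mL of Japanese Pharmacopoeia second disintegration fluid (pH 6.8) and shaken at 25 °C for 20 h. Solubility was calculated from the LC peak-area ratio of sample to standard.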

[17] = Plasma concentration in ICR mouse at 30 mg/kg, po after 4 hrs by HPLC analysis; format: ADME, organism-based; design: dose 30 mg/kg, route oral
Summary of the method: (§4)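 ICR mice were dosed orally, and blood was collected 1 or 4 h later. Compound was extracted from plasma with acetonitrile and quantified by HPLC.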

[18] = Plasma concentration in ICR mouse at 30 mg/kg, po after 1 hr by HPLC analysis; format: ADME, organism-based; design: dose 30 mg/kg, route oral; summary of the method: as §4
[19] = target: T1, Aldo-keto reductase family 1 member C3; test: Inhibition of human 17beta-HSD5 expressed in human CWR22R cells using androstenedione as substrate assessed as testosterone synthesis after 4 hrs; format: cell-based
Summary of the method: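 CWR22R cells were seeded at 2×10^4 cells/well in RPMI-1640/10% FBS and incubated overnight at 37 °C, 5% CO2. Compound was added with androstenedione (final 300 nmol/mL). After 4 h, supernatant testosterone was quantified by DELFIA.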

## O=C(c1cc2ccccc2[nH]1)N1CCCC(CCO)C1 (centres undefined)
[1]
  IC50: 2100 nM

## Cc1ccc2[nH]c(C(=O)N3CC=CCC3)cc2c1
[1]
  IC50: 2800 nM

## Cc1ccc2[nH]c(C(=O)N3CCC(CCCO)CC3)cc2c1
[1]
  IC50: 160 nM

## Cc1ccc2[nH]c(C(=O)N3CCN(CCO)CC3)cc2c1
[1]
  IC50: 770 nM

## Cc1ccc2[nH]c(C(=O)N3CCC(CO)CC3)cc2c1
[1]
  IC50: 790 nM

## O=C(c1cc2ccccc2[nH]1)N1CC(CCO)C1
[1]
  IC50: 140 nM

## O=C(c1cc2ccccc2[nH]1)N1CCCCC1CCO (centres undefined)
[1]
  IC50: 230 nM

## Cc1ccc2[nH]c(C(=O)N3CCC(CC(C)(C)O)CC3)cc2c1
[2]
  IC50: > 100000 nM
Cytochrome P450 2C19
  IC50: > 25000 nM
Cytochrome P450 3A4
  IC50: > 100000 nM
Cytochrome P450 2D6
  IC50: > 25000 nM
Cytochrome P450 2C9
  IC50: > 25000 nM
Cytochrome P450 1A2
  IC50: > 25000 nM
[3]
  IC50: > 20000 nM
[4]
  IC50: 24 nM
Mus musculus [5]
  inhibition: Active
Mus musculus [6]
  inhibition: Dose-dependent effect
[7]
  bioavailability: 65%
[8]
  clearance: 42 mL/min/kg
[9]
  Vd: 1.7 L/kg
[10]
  Tmax: 30 min
[11]
  half-life: 27.6 min
[12]
  AUC(0-t) at 24 h: 395 ng·h/mL
[13]
  AUC(0-t) at 24 h: 255 ng·h/mL
[14]
  Cmax: 180 ng/mL
[15]
  Papp at 2 h: > 30 ×10⁻⁶ cm/s
[16]
  solubility: > 100 µM
[17]
  concentration at 4 h: 3100 nM
[18]
  concentration at 1 h: 10900 nM
[19]
  IC50: 1.9 nM
[1]
  IC50: 0.34 nM

## CC(=O)CC1CCN(C(=O)c2cc3ccccc3[nH]2)CC1
[1]
  IC50: 13 nM

## O=C(c1cc2ccccc2[nH]1)N1CCC(CCO)CC1
[1]
  IC50: 4.5 nM

## Cc1ccc2[nH]c(C(=O)N3CCC(CC(=O)O)CC3)cc2c1
[1]
  IC50: > 10000 nM

## CC(O)CC1CCN(C(=O)c2cc3ccccc3[nH]2)CC1 (centres undefined)
[1]
  IC50: 12 nM

## O=C(NCCCCCO)c1cc2ccccc2[nH]1
[1]
  IC50: 1200 nM

## CC(C)(O)CC1CCN(C(=O)c2cc3ccccc3[nH]2)CC1
[15]
  Papp at 2 h: 26 ×10⁻⁶ cm/s
[16]
  solubility: > 100 µM
[17]
  concentration at 4 h: < 100 nM
[18]
  concentration at 1 h: 2610 nM
[1]
  IC50: 2.1 nM

## Cc1ccc2[nH]c(C(=O)N3CCC(CCO)CC3)cc2c1
[15]
  Papp at 2 h: > 30 ×10⁻⁶ cm/s
[16]
  solubility: > 100 µM
[17]
  concentration at 4 h: < 100 nM
[18]
  concentration at 1 h: < 100 nM
[19]
  IC50: 58 nM
[1]
  IC50: 37 nM

## O=C(c1cc2ccccc2[nH]1)N1CCC(CCO)C1 (centres undefined)
[1]
  IC50: 1100 nM

## COCCC1CCN(C(=O)c2cc3ccccc3[nH]2)CC1
[1]
  IC50: 33 nM
